Test results from publication PMC7079967 (Medicinal Chemistry Research, 2016).

Tests used:
Type in all cases: cell-based
[1] = tested on: murine leukemia cells (L1210); assay: Antiproliferative; conditions: Mus musculus, L1210, 48 h, read-out: IC50 L1210
How it was run: (§1)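 Cells in growth medium proliferated with variable concentrations of test compound at 37 °C in a humidified CO2-controlled atmosphere. Incubation was 48 h for L1210 and 96 h for HeLa. Cell number was then counted with a Coulter counter. IC50 was the concentration inhibiting cell proliferation by 50 %.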

[2] = tested on: human T-lymphocyte cells (CEM); assay: Antiproliferative; conditions: 72 h, read-out: IC50 CEM
How it was run: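 Human T-lymphocyte CEM cells, suspended in growth medium, were left to proliferate in microtiter wells with varying amounts of test compound at 37 °C in a humidified, CO2-controlled atmosphere. After 72 h, cells were counted with a Coulter counter. IC50 is the concentration that inhibits cell proliferation by 50 %.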

[3] = tested on: human cervix carcinoma cells (HeLa); assay: Antiproliferative; conditions: 96 h, read-out: IC50 HeLa
How it was run: as §1

[4] = tested on: L1210, CEM and HeLa tumor cell lines; assay: Cytostatic activity stated over the three tumor cell lines together
[5] = tested on: Parainfluenza-3 virus; assay: Antiviral assay, virus-induced cytopathicity in Vero cells; conditions: read-out: IC50 Parainfluenza-3 virus
[6] = tested on: Reovirus-1; assay: as above; conditions: read-out: IC50 Reovirus-1
[7] = tested on: Sindbis virus; assay: as above; conditions: read-out: IC50 Sindbis virus

Question: Which results are given for `O=c1[nH]cc(F)c(=O)[nH]1` [5-Fluorouracil, reference compound]?
Answer: IC50 [1]: 0.33 ± 0.17 µM; IC50 [2]: 18 ± 5 µM; IC50 [3]: 0.54 ± 0.12 µM

Question: For `Sc1ncnc2nc[nH]c12` [6-Mercaptopurine, reference compound], which IC50 [1] is on record?
Answer: 2.8 ± 1.1 µM

Question: And the IC50 [2]?
Answer: 2.8 ± 1.3 µM

Question: And the IC50 [3]?
Answer: 1.1 ± 0.1 µM

Question: With `CC(=O)OC[C@H]1O[C@@H](NC(=O)NC(=O)CCCc2ccc3c(c2)CCCC3)[C@H](OC(C)=O)[C@@H](OC(C)=O)[C@@H]1OC(C)=O` [Compound 6b, N-4-(5,6,7,8-Tetrahydronaphthalen-2-yl)butanoyl-N′-(2,3,4,6-tetra-O-acetyl-β-D-glucopyranosyl)-urea] as the compound, how does the IC50 [1] read?
Answer: 78 µM

Question: What about the IC50 [2] of the same compound?
Answer: 38 ± 10 µM

Question: And the IC50 [3]?
Answer: 66 ± 12 µM

Question: For `CC(=O)OC[C@H]1O[C@@H](NC(=O)NC(=O)COc2ccc(-c3ccccc3)cc2)[C@H](OC(C)=O)[C@@H](OC(C)=O)[C@@H]1OC(C)=O` [Compound 6c, N-2-(Biphenyl-4-yloxy)acetyl-N′-(2,3,4,6-tetra-O-acetyl-β-D-glucopyranosyl)-urea], which IC50 [1] is on record?
Answer: > 250 µM

Question: And the IC50 [2]?
Answer: > 250 µM

Question: And the IC50 [3]?
Answer: > 250 µM

Question: With `O=C(CCCc1ccc2c(c1)CCCC2)NC(=O)N[C@@H]1O[C@H](CO)[C@@H](O)[C@H](O)[C@H]1O` [Compound 7b, N-4-(5,6,7,8-Tetrahydronaphthalen-2-yl)butanoyl-N′-(β-D-glucopyranosyl)-urea] as the compound, how does the IC50 [1] read?
Answer: > 250 µM

Question: What about the IC50 [2] of the same compound?
Answer: > 250 µM

Question: What about the IC50 [3] of the same compound?
Answer: > 250 µM

Question: How did the IC50 [1] turn out when `O=C(COc1ccc(-c2ccccc2)cc1)NC(=O)N[C@@H]1O[C@H](CO)[C@@H](O)[C@H](O)[C@H]1O` [Compound 7c, N-2-(Biphenyl-4-yloxy)acetyl-N′-(β-D-glucopyranosyl)-urea] was run?
Answer: 9 ± 5.9 µM

Question: And the IC50 [2]?
Answer: 24 ± 1 µM

Question: What about the IC50 [3] of the same compound?
Answer: 19 ± 3 µM

Question: What about the “cytostatic potential, fold lower than 6-mercaptopurine” value ([4]; compared with 6-mercaptopurine over L1210, CEM, HeLa) of the same compound?
Answer: 5- to 15 fold

Question: And the IC50 ([4]; read-out: IC50, cytostatic activity against the three tumor cell lines)?
Answer: 9 to 24 µM

Question: Which results are given for `NC(=O)c1ncn([C@@H]2O[C@H](CO)[C@@H](O)[C@H]2O)n1` [Ribavirin]?
Answer: IC50 [5]: 250 µM; IC50 [6]: > 250 µM; IC50 [7]: > 250 µM
